From PMC4263960 (Pediatric blood & cancer, 2013)
Like-named read-outs stand apart in the source and are kept apart here.

Experiments:
[1] = system: Rh36 EMB rhabdomyosarcoma xenograft; test: PPTP in vivo xenograft testing, Rh36; set-up: species or system mice
[2] = system: NB-1691 neuroblastoma xenograft; test: PPTP in vivo xenograft testing, NB-1691; set-up: species or system mice
[3] = system: ALL-2 ALL B-precursor xenograft; test: PPTP in vivo xenograft testing, ALL-2; set-up: species or system mice
CCRF-CEM cell line = test: DIMSCAN in vitro cytotoxicity testing, CCRF-CEM; assay type: cell-based; conditions: for IC50: Homo sapiens, CCRF-CEM, 96 h
Outline: (§1)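 Test compound incubated with cells of a 24-line pediatric cancer panel for 96 h at 0.1 nM to 1 μM, then assessed by DIMSCAN. Relative IC50 (rIC50) derived per line. Panel comparison value is the panel rIC50 divided by the rIC50 of each cell line.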

[4] = system: GBM2 glioblastoma xenograft; test: PPTP in vivo xenograft testing, GBM2; set-up: species or system mice
NB-EBc1 cell line = test: DIMSCAN in vitro cytotoxicity testing, NB-EBc1; assay type: cell-based
Outline: as §1

BT-29 rhabdoid xenograft = test: PPTP in vivo xenograft testing, BT-29; set-up: species or system mice
KT-13 Wilms xenograft = test: PPTP in vivo xenograft testing, KT-13; set-up: species or system mice
EW5 Ewing xenograft = test: PPTP in vivo xenograft testing, EW5; set-up: species or system mice
[5] = system: Rh30 ALV rhabdomyosarcoma xenograft; test: PPTP in vivo xenograft testing, Rh30; set-up: species or system mice
TC-71 Ewing xenograft = test: PPTP in vivo xenograft testing, TC-71; set-up: species or system mice
SK-NEP-1 Ewing xenograft = test: PPTP in vivo xenograft testing, SK-NEP-1; set-up: species or system mice
[6] = Eribulin pharmacokinetics in SCID mice
[7] = system: OS-1 osteosarcoma xenograft; test: PPTP in vivo xenograft testing, OS-1; set-up: species or system mice
NALM-6 cell line = test: DIMSCAN in vitro cytotoxicity testing, NALM-6; assay type: cell-based
Outline: as §1

[8] = system: BT-39 glioblastoma xenograft; test: PPTP in vivo xenograft testing, BT-39; set-up: species or system mice
[9] = system: OS-17 osteosarcoma xenograft; test: PPTP in vivo xenograft testing, OS-17; set-up: species or system mice
[10] = system: BT-50 medulloblastoma xenograft; test: PPTP in vivo xenograft testing, BT-50; set-up: species or system mice
[11] = system: OS-2 osteosarcoma xenograft; test: PPTP in vivo xenograft testing, OS-2; set-up: species or system mice
ALL xenografts = test: PPTP in vivo testing, ALL xenograft panel summary; set-up: species or system mice
[12] = system: NB-1643 neuroblastoma xenograft; test: PPTP in vivo xenograft testing, NB-1643; set-up: species or system mice
[13] = system: ALL-8 ALL T-cell xenograft; test: PPTP in vivo xenograft testing, ALL-8; set-up: species or system mice
[14] = 1 mg/kg IP Q4Dx3 repeated at Day 21
[15] = 1.5 mg/kg IP Q4Dx3 repeated at Day 21
[16] = NB-1643, 1 mg/kg IP Q4Dx3 repeated at Day 21

## C=C1C[C@@H]2CC[C@@]34C[C@H]5O[C@H]6[C@@H](O3)[C@H]3O[C@H](CC[C@@H]3O[C@H]6[C@H]5O4)CC(=O)C[C@@H]3[C@@H](OC)[C@@H](C[C@H](O)CN)O[C@H]3C[C@H]3O[C@@H](CC[C@@H]1O2)C[C@@H](C)C3=C [Eribulin]
[1]; 1 mg/kg IP
  EFS activity: High (High activity requires: (a) an EFS T/C >2; (b) a significant difference in EFS distributions, and (c) a net reduction in median tumor volume for animals in the treated group at the end of treatment as compared to at treatment initiation)
  Response activity: High (A high level of activity is indicated by a score of 6 or more)
  T/C volume activity: High (High activity = T/C ≤0.15)
[1]; [14]
  EFS T/C: >6.3
  Median final RTV (CD45%): 0.0
[1]; 1 mg/kg IP, Day 21 or earlier
  Tumor volume T/C: 0.10
[2]; 1 mg/kg IP
  EFS activity: Low (Low activity = EFS T/C <2)
  Response activity: Low (low activity by a score of <2)
  T/C volume activity: Low (Low activity = T/C >0.45)
[2]; [14]
  EFS T/C: 1.1
  Median final RTV (CD45%): >4
  Time to event: 7.9
[2]; 1 mg/kg IP, Day 21 or earlier
  Tumor volume T/C: 0.80
[3]; 1.5 mg/kg IP
  EFS activity: High (High activity requires: (a) an EFS T/C >2; (b) a significant difference in EFS distributions, and (c) a net reduction in median tumor volume for animals in the treated group at the end of treatment as compared to at treatment initiation)
  Response activity: High (A high level of activity is indicated by a score of 6 or more)
[3]; [15]
  EFS T/C: >2.8
[3]; CD45%, 1.5 mg/kg IP
  Median final RTV (CD45%): 0.0%
CCRF-CEM cell line; CCRF-CEM (1)
  Panel rIC50/Line rIC50: 0.17
  Relative in/out%: −100%
  Ymin % (observed): 0.01%
CCRF-CEM cell line; CCRF-CEM (2)
  Panel rIC50/Line rIC50: 0.14
  Relative in/out%: −100%
  Ymin % (observed): 0.02%
CCRF-CEM cell line; read-out: rIC50, CCRF-CEM (1) ALL
  IC50: 1.62 nM
CCRF-CEM cell line; read-out: rIC50, CCRF-CEM (2) ALL
  IC50: 1.88 nM
[4]; 1 mg/kg IP
  EFS activity: High (High activity requires: (a) an EFS T/C >2; (b) a significant difference in EFS distributions, and (c) a net reduction in median tumor volume for animals in the treated group at the end of treatment as compared to at treatment initiation)
  Response activity: High (A high level of activity is indicated by a score of 6 or more)
  T/C volume activity: Low (Low activity = T/C >0.45)
[4]; [14]
  EFS T/C: >3.5
  Median final RTV (CD45%): 0.6
[4]; 1 mg/kg IP, Day 21 or earlier
  Tumor volume T/C: 1.00
NB-EBc1 cell line; 96 h, read-out: rIC50
  IC50: 14.8 nM
NB-EBc1 cell line; NB-EBc1
  Panel rIC50/Line rIC50: 0.02
  Relative in/out%: −92%
  Ymin % (observed): 1.76%
BT-29 rhabdoid xenograft; 1 mg/kg IP
  Response activity: Int (intermediate activity by a score of ≥2 but <6)
  T/C volume activity: Low (Low activity = T/C >0.45)
BT-29 rhabdoid xenograft; [14]
  EFS T/C: >1.6
  Median final RTV (CD45%): >4
BT-29 rhabdoid xenograft; 1 mg/kg IP, Day 21 or earlier
  Tumor volume T/C: 0.65
KT-13 Wilms xenograft; 1 mg/kg IP
  EFS activity: Int (Intermediate activity = criteria (a) and (b) above, but not having a net reduction in median tumor volume for treated animals at the end of the study)
  Response activity: High (A high level of activity is indicated by a score of 6 or more)
  T/C volume activity: High (High activity = T/C ≤0.15)
KT-13 Wilms xenograft; [14]
  EFS T/C: >3.3
  Median final RTV (CD45%): 1.1
KT-13 Wilms xenograft; 1 mg/kg IP, Day 21 or earlier
  Tumor volume T/C: 0.15
EW5 Ewing xenograft; 1 mg/kg IP
  EFS activity: Int (Intermediate activity = criteria (a) and (b) above, but not having a net reduction in median tumor volume for treated animals at the end of the study)
  Response activity: Int (intermediate activity by a score of ≥2 but <6)
  T/C volume activity: High (High activity = T/C ≤0.15)
EW5 Ewing xenograft; [14]
  EFS T/C: 3.3
  Median final RTV (CD45%): >4
  Time to event: 41.3
EW5 Ewing xenograft; 1 mg/kg IP, Day 21 or earlier
  Tumor volume T/C: 0.13
[5]; 1 mg/kg IP
  EFS activity: High (High activity requires: (a) an EFS T/C >2; (b) a significant difference in EFS distributions, and (c) a net reduction in median tumor volume for animals in the treated group at the end of treatment as compared to at treatment initiation)
  Response activity: High (A high level of activity is indicated by a score of 6 or more)
  T/C volume activity: High (High activity = T/C ≤0.15)
[5]; [14]
  EFS T/C: >3.8
  Median final RTV (CD45%): 0.0
[5]; 1 mg/kg IP, Day 21 or earlier
  Tumor volume T/C: 0.06
TC-71 Ewing xenograft; 1 mg/kg IP
  Response activity: High (A high level of activity is indicated by a score of 6 or more)
  T/C volume activity: Int (Intermediate activity = T/C ≤0.45 but >0.15)
TC-71 Ewing xenograft; [14]
  EFS T/C: >1.5
  Median final RTV (CD45%): 2.3
TC-71 Ewing xenograft; 1 mg/kg IP, Day 21 or earlier
  Tumor volume T/C: 0.19
SK-NEP-1 Ewing xenograft; 1 mg/kg IP
  EFS activity: High (High activity requires: (a) an EFS T/C >2; (b) a significant difference in EFS distributions, and (c) a net reduction in median tumor volume for animals in the treated group at the end of treatment as compared to at treatment initiation)
  Response activity: High (A high level of activity is indicated by a score of 6 or more)
  T/C volume activity: High (High activity = T/C ≤0.15)
SK-NEP-1 Ewing xenograft; [14]
  EFS T/C: >4.3
  Median final RTV (CD45%): 0.0
SK-NEP-1 Ewing xenograft; 1 mg/kg IP, Day 21 or earlier
  Tumor volume T/C: 0.00
[6]; 1 mg/kg dose, SCID mice
  AUC (area under the plasma drug concentration-time curve): 658 ng·h/mL
[6]; preclinical setting, three doses of 1 mg/kg per course
  AUC per course of treatment: 1,974 ng hour/ml
[7]; 1 mg/kg IP
  Response activity: High (A high level of activity is indicated by a score of 6 or more)
  T/C volume activity: Low (Low activity = T/C >0.45)
[7]; [14]
  EFS T/C: >1.5
  Median final RTV (CD45%): 0.4
[7]; 1 mg/kg IP, Day 21 or earlier
  Tumor volume T/C: 0.64
NALM-6 cell line; Homo sapiens, NALM-6, 96 h, read-out: rIC50
  IC50: 0.59 nM
NALM-6 cell line; NALM-6
  Panel rIC50/Line rIC50: 0.46
  Relative in/out%: −99%
  Ymin % (observed): 0.03%
[8]; 1 mg/kg IP
  EFS activity: High (High activity requires: (a) an EFS T/C >2; (b) a significant difference in EFS distributions, and (c) a net reduction in median tumor volume for animals in the treated group at the end of treatment as compared to at treatment initiation)
  Response activity: Int (intermediate activity by a score of ≥2 but <6)
  T/C volume activity: Low (Low activity = T/C >0.45)
[8]; [14]
  EFS T/C: >3.6
  Median final RTV (CD45%): 0.5
[8]; 1 mg/kg IP, Day 21 or earlier
  Tumor volume T/C: 1.00
[9]; 1 mg/kg IP
  EFS activity: High (High activity requires: (a) an EFS T/C >2; (b) a significant difference in EFS distributions, and (c) a net reduction in median tumor volume for animals in the treated group at the end of treatment as compared to at treatment initiation)
  Response activity: High (A high level of activity is indicated by a score of 6 or more)
  T/C volume activity: Int (Intermediate activity = T/C ≤0.45 but >0.15)
[9]; [14]
  EFS T/C: >2.3
  Median final RTV (CD45%): 0.5
[9]; 1 mg/kg IP, Day 21 or earlier
  Tumor volume T/C: 0.25
[10]; 1 mg/kg IP
  Response activity: Low (low activity by a score of <2)
  T/C volume activity: Low (Low activity = T/C >0.45)
[10]; [14]
  EFS T/C: >1.1
  Median final RTV (CD45%): >4
[10]; 1 mg/kg IP, Day 21 or earlier
  Tumor volume T/C: 0.78
[11]; 1 mg/kg IP
  EFS activity: High (High activity requires: (a) an EFS T/C >2; (b) a significant difference in EFS distributions, and (c) a net reduction in median tumor volume for animals in the treated group at the end of treatment as compared to at treatment initiation)
  Response activity: Int (intermediate activity by a score of ≥2 but <6)
  T/C volume activity: Int (Intermediate activity = T/C ≤0.45 but >0.15)
[11]; [14]
  EFS T/C: >2.5
  Median final RTV (CD45%): 0.8
[11]; 1 mg/kg IP, Day 21 or earlier
  Tumor volume T/C: 0.21
ALL xenografts; ALL panel
  xenografts with CR or MCR: All eight
  xenografts with high EFS T/C activity: six of eight
ALL xenografts; evaluable ALL xenografts, 1.5 mg/kg
  xenografts with significant difference in EFS distribution compared to control: 8 of 8
[12]; NB-1643, 1 mg/kg IP
  EFS activity: High (High activity requires: (a) an EFS T/C >2; (b) a significant difference in EFS distributions, and (c) a net reduction in median tumor volume for animals in the treated group at the end of treatment as compared to at treatment initiation)
  Response activity: High (A high level of activity is indicated by a score of 6 or more)
  T/C volume activity: High (High activity = T/C ≤0.15)
[12]; [16]
  EFS T/C: >4.7
  Median final RTV (CD45%): 0.6
[12]; NB-1643, 1 mg/kg IP, Day 21 or earlier
  Tumor volume T/C: 0.01
[12]; NB-1643 neuroblastoma xenograft
  objective response: achieved an objective response
[13]; 1.5 mg/kg IP
  EFS activity: High (High activity requires: (a) an EFS T/C >2; (b) a significant difference in EFS distributions, and (c) a net reduction in median tumor volume for animals in the treated group at the end of treatment as compared to at treatment initiation)
  Response activity: High (A high level of activity is indicated by a score of 6 or more)
[13]; [15]
  EFS T/C: >7.9
[13]; CD45%, 1.5 mg/kg IP
  Median final RTV (CD45%): 0.0%
